What follows are compounds tested on Rattus norvegicus (assay: Antiallergic activity in sensitized Sprague-Dawley rat assessed as inhibition of passive cutaneous anaphylaxis at 1 mg/kg, iv). Conditions: not given.
Assay type: functional
Summary of the method: (§1)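 Female Sprague-Dawley rats (80–100 g, groups of five) got 0.1 ml intradermal flank injections of rat anti-N. braziliensis reaginic serum, diluted 1 in 8 to 1 in 32. After 24 h they were challenged iv with worm antigen (25 mg/kg protein) plus Evans blue (25 mg/kg). Compound in saline was given iv with the challenge. Rats were killed at 30 min and dye spots graded 0–4. % inhibition = 100 − 100 × treated/control mean score. ID50 was interpolated from a log-dose plot.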
With CCCc1c2oc(C(=O)[O-])cc(=O)c2c(OC)c2c(=O)cc(C(=O)[O-])oc12.[Na+].[Na+] the inhibition in vivo at 1 mg/kg was 100%.

What follows are compounds tested on Rattus norvegicus (assay: Antiallergic activity in iv dosed sensitized Sprague-Dawley rat assessed as inhibition of passive cutaneous anaphylaxis). Conditions: read-out: ID50 (the source's name).
Assay type: functional
Summary of the method: as §1
For CCOCc1c2oc(C(=O)[O-])cc(=O)c2cc2c(=O)cc(C(=O)[O-])oc12.[Na+].[Na+], the ED50 was 0.33 mg/kg. For O=C([O-])c1cc(=O)c2c(cc(O)c3c(=O)cc(C(=O)[O-])oc32)o1.[Na+].[Na+], the ED50 was 5 mg/kg. CCc1c2oc(C(=O)[O-])cc(=O)c2cc2c(=O)cc(C(=O)[O-])oc12.[Na+].[Na+] showed an ED50 of 0.1 mg/kg. Cc1c2oc(C(=O)[O-])cc(=O)c2cc2c(=O)cc(C(=O)[O-])oc12.[Na+].[Na+] showed an ED50 of 0.25 mg/kg. Compound C=CCc1c(OC)c2c(=O)cc(C(=O)[O-])oc2c2c(=O)cc(C(=O)[O-])oc12.[Na+].[Na+] has an ED50 of 0.22 mg/kg. CCc1c2oc(C(=O)[O-])cc(=O)c2c(C)c2c(=O)cc(C(=O)[O-])oc12.[Na+].[Na+] showed an ED50 of 0.03 mg/kg. Compound O=C([O-])c1cc(=O)c2cc3c(=O)cc(C(=O)[O-])oc3cc2o1.[Na+].[Na+] has an ED50 of 0.18 mg/kg. COc1cc2oc(C(=O)[O-])cc(=O)c2c2oc(C(=O)[O-])cc(=O)c12.[Na+].[Na+] showed an ED50 of 0.73 mg/kg. Compound COc1c2c(=O)cc(C(=O)[O-])oc2cc2oc(C(=O)[O-])cc(=O)c12.[Na+].[Na+] has an ED50 of 0.32 mg/kg. CCOc1cc2oc(C(=O)[O-])cc(=O)c2c2oc(C(=O)[O-])cc(=O)c12.[Na+].[Na+] showed an ED50 of 0.38 mg/kg. In the case of O=C([O-])c1cc(=O)c2c(o1)c(Cl)cc1c(=O)cc(C(=O)[O-])oc12.[Na+].[Na+], the ED50 is reported as over 10 mg/kg. Work on CCCc1c(OC)c2c(=O)cc(C(=O)[O-])oc2c2c(=O)cc(C(=O)[O-])oc12.[Na+].[Na+] yielded an ED50 of 0.18 mg/kg. O=C([O-])c1cc(=O)c2cc3oc(C(=O)[O-])cc(=O)c3cc2o1.[Na+].[Na+] showed an ED50 of 0.68 mg/kg. CCCc1c2oc(C(=O)[O-])cc(=O)c2cc2c(=O)cc(C(=O)[O-])oc12.[Na+].[Na+] was tested, and the ED50 was 0.05 mg/kg. CCc1cc2c(=O)cc(C(=O)[O-])oc2c2c(=O)cc(C(=O)[O-])oc12.[Na+].[Na+] gave an ED50 of 10 mg/kg. Work on CCCCc1c2oc(C(=O)[O-])cc(=O)c2cc2c(=O)cc(C(=O)[O-])oc12.[Na+].[Na+] yielded an ED50 of 0.05 mg/kg. O=C([O-])c1cc(=O)c2c(o1)c1c(c3c(=O)cc(C(=O)[O-])oc32)OCC1.[Na+].[Na+] was tested, and the ED50 was 0.35 mg/kg. C=CCOc1cc2oc(C(=O)[O-])cc(=O)c2c2oc(C(=O)[O-])cc(=O)c12.[Na+].[Na+] gave an ED50 of 0.62 mg/kg. Compound Cc1cc(=O)oc2c1c1oc(C(=O)[O-])cc(=O)c1c1oc(C(=O)[O-])cc(=O)c21.[Na+].[Na+] has an ED50 of 4.24 mg/kg. O=C([O-])c1cc(=O)c2c(OCC(O)COc3cccc4oc(C(=O)[O-])cc(=O)c34)cccc2o1.[Na+].[Na+] [CROMOLYN SODIUM] was tested, and the ED50 was 1.2 mg/kg. O=C([O-])c1cc(=O)c2cc3c(=O)cc(C(=O)[O-])oc3c([N+](=O)[O-])c2o1.[Na+].[Na+] showed an ED50 of 1.6 mg/kg. In the case of O=C([O-])c1cc(=O)c2c(ccc3c(=O)cc(C(=O)[O-])oc32)o1.[Na+].[Na+], the ED50 is reported as 7.6 mg/kg. With CCCc1c2oc(C(=O)[O-])cc(=O)c2c(OC)c2c(=O)cc(C(=O)[O-])oc12.[Na+].[Na+] the ED50 was 0.1 mg/kg.

From ChEMBL document CHEMBL3272168, “Benzodipyran derivatives with antiallergic activity” (1976)
